Measured values published in ChEMBL document CHEMBL1137291, “p38 MAP kinase inhibitors. Part 5: discovery of an orally bio-available and highly efficacious compound based on the 7-amino-naphthyridone scaffold” (Bioorg Med Chem Lett, 2006).
Blank lines part the entries; values can stand above or below the compound they belong to.

Experiments:
Rattus norvegicus [1] = assay: Inhibition of paw swelling in AIA Lewis rat at 1 mg/kg, po after 21 days; format: functional; details: 504 h
In short: (§1)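 Seven-week-old female Lewis rats had adjuvant injected into the left hind paw on day 0. Disease developed over 12 days, then rats were dosed orally at 0.1, 0.3, 1 or 3 mpk once daily for ten days. On days 0, 12 and 21 they were weighed, paw volumes measured and radiographs taken. Swelling of the secondary paw was scored.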

Blood = assay: Inhibition of LPS-stimulated TNFalpha release in human whole blood; format: functional, tissue-based
Rattus norvegicus [2] = assay: Inhibition of TNFalpha production in rat LPS challenge model at 0.1 mg/kg, po after 24 hrs; format: functional
Rattus norvegicus [3] = assay: Inhibition of TNFalpha production in rat LPS challenge model at 3 mg/kg, po after 16 hrs; format: functional
Rattus norvegicus [4] = assay: Inhibition of paw swelling in AIA Lewis rat at 3 mg/kg, po after 21 days; format: functional; details: 504 h; in short: as §1
Rattus norvegicus [5] = assay: Inhibition of TNFalpha production in rat LPS challenge model at 3 mg/kg, po after 24 hrs; format: functional
THP-1 = assay: Inhibition of TNFalpha release from LPS-stimulated human monocyte THP1 cells; format: functional, cell-based
[6] = Oral bioavailability in rhesus macaque; format: ADME, organism-based, Macaca mulatta; details: rhesus monkey, in vivo
Mus musculus = assay: Inhibition of TNFalpha production in BALB/c mouse at 0.3 mg/kg up to 24hrs; format: functional
In short: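 Female Balb/c mice aged 12–16 weeks were given compound orally in 0.5% methylcellulose 22.5 h before LPS challenge. They were sacrificed 1.5 h after challenge, and plasma TNF-a was measured by ELISA.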

[7] = Volume of distribution in Sprague-Dawley rat at 1 mg/kg; format: ADME, organism-based; parameters: dose 1 mg/kg; details: in vivo, read-out: Vdss
[8] = Half life in rhesus macaque; format: ADME, organism-based, Macaca mulatta; details: rhesus monkey, in vivo
Rattus norvegicus [9] = assay: Inhibition of TNF-alpha production in rat LPS challenge model at 0.3 mg/kg, po after 24 hrs; format: functional
[10] = Oral bioavailability in Sprague-Dawley rat; format: ADME, organism-based; details: in vivo
In short: (§2)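 Sprague-Dawley rats (male where specified) were dosed orally at 1 mpk, in one case as a 0.5% methylcellulose suspension. Plasma exposure was followed to give oral bioavailability, AUC, C_max and half-life.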

Rattus norvegicus [11] = assay: Inhibition of TNF-alpha production in rat LPS challenge model at 1 mg/kg, po after 24 hrs; format: functional
Rattus norvegicus [12] = assay: Inhibition of paw swelling in AIA Lewis rat at 0.3 mg/kg, po after 21 days; format: functional; details: 504 h; in short: as §1
Rattus norvegicus [13] = assay: Inhibition of paw swelling in AIA Lewis rat at 0.1 mg/kg, po after 21 days; format: functional; details: 504 h; in short: as §1
[14] = Volume of distribution in rhesus macaque; format: ADME, organism-based, Macaca mulatta; details: rhesus monkey, in vivo; read-out: Vdss
Rattus norvegicus [15] = assay: Inhibition of TNFalpha production in rat LPS challenge model at 3 mg/kg, po after 6 hrs; format: functional
[16] = Clearance in Sprague-Dawley rat at 1 mg/kg; format: ADME, organism-based; parameters: dose 1 mg/kg; details: in vivo
Rattus norvegicus [17] = organism: Rattus norvegicus; assay: Inhibition of paw swelling in AIA Lewis rat after 21 days; format: functional; details: 504 h; in short: as §1
[18] = Half life in Sprague-Dawley rat at 1 mg/kg; format: ADME, organism-based; parameters: dose 1 mg/kg; details: in vivo; in short: as §2
[19] = Clearance in rhesus macaque; format: ADME, organism-based, Macaca mulatta; details: rhesus monkey, in vivo
[20] = Cmax in Sprague-Dawley rat at 1 mg/kg; format: ADME, organism-based; parameters: dose 1 mg/kg; details: in vivo; in short: as §2
Rattus norvegicus [21] = assay: Reduction of TNFalpha production in rat LPS challenge model at 10 mg/kg, po after 3 hrs; format: functional; parameters: scale not given: the % may be the effect or the level left
[22] = Cmax in rat; format: ADME, organism-based; details: in vivo; in short: as §2
[23] = Oral bioavailability in rat; format: ADME, organism-based; details: in vivo; in short: as §2
[24] = Half life in rat; format: ADME, organism-based; details: in vivo; in short: as §2
[25] = Half life in Sprague-Dawley rat at 1 mg/kg, po; format: ADME, organism-based; parameters: dose 1 mg/kg, route oral; details: in vivo; in short: as §2
[26] = Bioavailability in Sprague-Dawley rat at 1 mg/kg, po; format: ADME, organism-based; details: in vivo; in short: as §2
[27] = Cmax in Sprague-Dawley rat at 1 mg/kg, po; format: ADME, organism-based; parameters: dose 1 mg/kg, route oral; details: in vivo; in short: as §2

SMILES: CNc1cc2c(ccc(=O)n2-c2c(F)cccc2F)c(-c2ccc(F)cc2F)n1
IC50 (Blood): 73 nM
IC50 (THP-1): 7.3 nM

SMILES: O=c1ccc2c(-c3ccc(F)cc3F)nccc2n1-c1ccccc1Cl
IC50 (Blood): 86.1 nM
IC50 (THP-1): 40.5 nM

SMILES: O=c1ccc2c(-c3ccc(F)cc3F)[n+]([O-])ccc2n1-c1c(Cl)cccc1Cl
inhibition in vivo at 3 mg/kg (Rattus norvegicus [5]): 80%
IC50 (THP-1): 200 nM
half-life [25]: 9.9 h
bioavailability [26]: 98%
Cmax [27]: 3.5 µM

The next compounds have a lower IC50 (THP-1) than those just listed; values first:

IC50 (Blood): 145 nM
IC50 (THP-1): 7 nM
SMILES: O=c1ccc2c(-c3ccc(F)cc3F)nccc2n1-c1c(F)cccc1F

Cmax [22]: 1 µM
bioavailability [23]: 57%
IC50 (Blood): 101 nM
IC50 (THP-1): 6.6 nM
half-life [24]: 2 h
SMILES: O=c1ccc2c(-c3ccc(F)cc3F)nccc2n1-c1c(Cl)cccc1Cl
inhibition in vivo at 3 mg/kg (Rattus norvegicus [3]): 37%
inhibition in vivo at 3 mg/kg (Rattus norvegicus [5]): 27%
inhibition in vivo at 3 mg/kg (Rattus norvegicus [15]): 61%

IC50 (Blood): 121 nM
IC50 (THP-1): 4.5 nM
SMILES: O=c1ccc2c(-c3ccc(F)cc3F)nc(O)cc2n1-c1c(F)cccc1F
Activity (Rattus norvegicus [21]): 70%

IC50 (Blood): 34 nM
IC50 (THP-1): 0.69 nM
bioavailability [6]: 22%
Vd [7]: 0.9 L/kg
half-life [8]: 11.6 h
bioavailability [10]: 68%
Vd [14]: 0.9 L/kg
clearance [16]: 1.6 mL/min/kg
half-life [18]: 6.5 h
clearance [19]: 1.3 mL/min/kg
Cmax [20]: 3.5 µM
SMILES: Nc1cc2c(ccc(=O)n2-c2c(F)cccc2F)c(-c2ccc(F)cc2F)n1
inhibition in vivo at 1 mg/kg (Rattus norvegicus [1]): 65%
inhibition in vivo at 0.1 mg/kg (Rattus norvegicus [2]): 53%
inhibition in vivo at 3 mg/kg (Rattus norvegicus [3]): 95%
inhibition in vivo at 3 mg/kg (Rattus norvegicus [4]): 80%
inhibition in vivo at 3 mg/kg (Rattus norvegicus [5]): 92%
inhibition in vivo at 0.3 mg/kg (Mus musculus): > 90%
inhibition in vivo at 0.3 mg/kg (Rattus norvegicus [9]): 75%
inhibition in vivo at 1 mg/kg (Rattus norvegicus [11]): 79%
inhibition in vivo at 1 mg/kg (Rattus norvegicus [11]; read-out: Inhibition): 79%
inhibition in vivo at 0.3 mg/kg (Rattus norvegicus [12]): 54%
inhibition in vivo at 0.1 mg/kg (Rattus norvegicus [13]): 38%
inhibition in vivo at 3 mg/kg (Rattus norvegicus [15]): 97%
ED50 (Rattus norvegicus [17]): 0.22 mg/kg
